Broadly, the Ki is the dissociation constant of the complex between target and ligand, obtained from inhibition or displacement. Broadly, the logD is the decadic logarithm of the distribution of all forms, ionised or not, between an organic phase and buffer at a given pH. Lower therefore signals a more hydrophilic compound. A word on the Tmax: it is the time from dosing to the highest level.

This is an account of results in ChEMBL document CHEMBL4627337, “Synthesis and pharmacokinetic study of a 11C-labeled cholesterol 24-hydroxylase inhibitor using 'in-loop' [11C]CO2 fixation method” (Bioorg Med Chem Lett, 2020).

Data set [1] deals with Cholesterol 24-hydroxylase (Homo sapiens, UniProt Q9Y6A2). Put plainly: Binding affinity to truncated d(2-50) 4His-tagged human CYP46A1 expressed in Escherichia coli DH5alpha as cholesterol-24 hydroxylation using cholesterol as substrate incubated for 30 mins in presence of NADPH cytochrome P450 oxidoreductase by gas chromatography-mass spectrometry.
Data set [2] in a line: Drug uptake in iv dosed mouse pancreas assessed as per gram of wet tissue measured after 5 to 60 mins. It is filed as ADME, organism-based. To be noted: read-out: Drug uptake. The method, boiled down:
(§1)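 Ex vivo whole-body biodistribution in mice after intravenous radioligand injection. Tissues collected at 5, 15, 30 and 60 min; radioactivity expressed as %ID/g, mean ± SD, n = 4 per time point.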

A short description of data set [3]: Stability in saline containing 5% ethanol assessed as compound radiolysis after 90 mins post formulation. It is filed as physicochemical. To be noted: buffer, 1.5 h. Summed up: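 Radiotracer formulated in saline containing 5% ethanol and held for 90 min after formulation, then checked for radiolysis.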
Data set [4] in a line: Lipophilicity, logD of compound in n-octanol and phosphate buffered saline by shake flask method. It is filed as physicochemical. The method, boiled down: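 Shake-flask partition of the 11C-labeled compound between n-octanol and phosphate buffered saline; logD calculated from the distribution of radioactivity between phases.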
The nature of data set [5]: Drug uptake in iv dosed mouse kidney assessed as per gram of wet tissue measured after 5 to 60 mins. The note with it: read-out: Drug uptake. It is filed as ADME, organism-based. The method, boiled down:
as §1

Data set [6] can be described thus: Drug uptake in dosed iv mouse liver assessed as per gram of wet tissue measured after 5 to 60 mins. The note with it: read-out: Drug uptake. It is filed as ADME, organism-based. The method, boiled down:
as §1

Data set [7] in a line: Drug uptake in iv dosed mouse brain after 5 to 60 mins. It is filed as ADME, organism-based. The note with it: in vivo. Summed up: as §1
Data set [8] in a line: Drug uptake in iv dosed mouse lung assessed as per gram of wet tissue measured after 5 to 60 mins. The note with it: read-out: Drug uptake. It is filed as ADME, organism-based. The method, boiled down: as §1
Data set [9] is described as follows: Drug uptake in iv dosed mouse small intestine assessed as per gram of wet tissue measured after 5 to 60 mins. It is filed as ADME, organism-based. The note with it: read-out: Drug uptake. Summed up:
as §1

A short description of data set [10]: Drug uptake in CD1 mouse brain assessed as standard uptake value after 0.5 mins. It is filed as ADME, tissue-based. To be noted: in vivo. Summed up:
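Dynamic PET acquisition in CD-1 mice over 60 min after radioligand injection; brain time–activity curves expressed as standard uptake value. Blocking arm pretreated with 2-phenylcyclopropan-1-amine (3 mg/kg); uptake compared by area under the curve.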

The nature of data set [11]: Tmax in iv dosed mouse small intestine. It is filed as ADME, organism-based. Summed up: as §1

Chain of Cholesterol 24-hydroxylase (Q9Y6A2 whole entry, the tested form may be a part): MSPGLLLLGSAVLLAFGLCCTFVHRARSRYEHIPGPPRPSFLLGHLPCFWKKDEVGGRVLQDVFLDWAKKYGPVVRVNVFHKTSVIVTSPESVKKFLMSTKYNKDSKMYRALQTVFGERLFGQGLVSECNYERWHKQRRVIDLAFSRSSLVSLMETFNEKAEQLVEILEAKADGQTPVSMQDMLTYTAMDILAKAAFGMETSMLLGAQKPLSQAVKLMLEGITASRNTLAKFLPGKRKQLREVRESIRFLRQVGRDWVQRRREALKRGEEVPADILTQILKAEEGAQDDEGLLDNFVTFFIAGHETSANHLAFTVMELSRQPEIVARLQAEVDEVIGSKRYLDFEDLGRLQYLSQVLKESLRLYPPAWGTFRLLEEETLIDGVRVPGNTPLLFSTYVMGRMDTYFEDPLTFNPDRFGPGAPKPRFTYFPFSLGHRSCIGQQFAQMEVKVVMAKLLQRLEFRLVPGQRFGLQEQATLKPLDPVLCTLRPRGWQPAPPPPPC

As to `O=C(NCc1ccccc1)N1CCN(c2cncnc2-c2ccccc2)CC1`, in data set [1], the Ki came to 7.3 µM.

For `O=[11C](NCc1ccccc1)N1CCN(c2cncnc2-c2ccccc2)CC1`, the tissue uptake in data set [2], in data set [5], in [6], in [8] and in [9] was more than 10 %ID/g each time. In data set [3], the Stability result is “Stable”. This compound gave a logD in data set [4] of 3.05. For the same compound, the Drug uptake result in data set [7] was “Active”. The SUV in data set [10] stood at 0.42. Further, in data set [11], the Tmax was 30 min.
